Laboratory results: ChEMBL document CHEMBL1133101, “7-Methyl-6,7,8,9,14,15-hexahydro-5H-benz[d]indolo[2,3-g]azecine: a new heterocyclic system and a new lead compound for dopamine receptor antagonists” (J Med Chem, 2000)

Experiments:
D(1A) dopamine receptor = D(1A) dopamine receptor (Rattus norvegicus, UniProt P18901); experiment: Binding affinity against Dopamine receptor D1 of rat striatal receptor using [3H]SCH-23390
Method in brief: (§1)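 Rat striatal receptor preparations were used, with [3H]SCH23390 for D1, [3H]spiperone for D2 and [3H]RP62203 for 5-HT2. Ki ([…]) was derived from competitive displacement of the radioligand, with n = 3–7.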

[1] = molecular target: Angiotensin II receptor (Homo sapiens) (UniProt P30556+P50052); experiment: Percent decrease of Angiotensin II receptor binding; type: protein assay; set-up: concentration or dose not given beside the values
Method in brief: (§2)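 Preliminary screen of receptors isolated from rat or pig tissues, run with minor changes to standard procedures. Each compound was tested at a single fixed concentration for each receptor. The read-out was the percent decrease in binding of the named radioligand.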

[2] = molecular target: T1, 5-hydroxytryptamine receptor 1A (Homo sapiens) (UniProt P08908); experiment: Percent decrease in 5-hydroxytryptamine 1A receptor binding using 8-OH-DPAT; set-up: concentration or dose not given beside the values; method in brief: as §2
T1 sequence (whole entry): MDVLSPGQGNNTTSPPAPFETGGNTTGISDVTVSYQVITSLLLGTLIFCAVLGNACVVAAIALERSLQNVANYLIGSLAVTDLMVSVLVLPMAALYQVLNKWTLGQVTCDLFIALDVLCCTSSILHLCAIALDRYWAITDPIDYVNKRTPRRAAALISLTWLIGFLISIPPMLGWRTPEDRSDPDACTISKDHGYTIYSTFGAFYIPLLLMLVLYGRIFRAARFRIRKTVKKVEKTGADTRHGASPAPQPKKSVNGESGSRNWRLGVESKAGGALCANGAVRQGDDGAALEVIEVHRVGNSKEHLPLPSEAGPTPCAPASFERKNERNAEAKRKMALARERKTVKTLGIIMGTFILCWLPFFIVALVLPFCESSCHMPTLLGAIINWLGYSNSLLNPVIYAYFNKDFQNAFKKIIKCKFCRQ

[3] = molecular target: Serotonin 2 (5-HT2) receptor (Rattus norvegicus, UniProt P30994+P08909+P14842); experiment: Binding affinity against 5-hydroxytryptamine 2 receptor in rat striatum using [3H]-RP62203; type: tissue-based
D(2) dopamine receptor = D(2) dopamine receptor (Rattus norvegicus, UniProt P61169); experiment: Binding affinity against Dopamine receptor D2 of rat striatal mambranes using [3H]spiperone; method in brief: as §1
Sequence of D(2) dopamine receptor (P61169 whole entry): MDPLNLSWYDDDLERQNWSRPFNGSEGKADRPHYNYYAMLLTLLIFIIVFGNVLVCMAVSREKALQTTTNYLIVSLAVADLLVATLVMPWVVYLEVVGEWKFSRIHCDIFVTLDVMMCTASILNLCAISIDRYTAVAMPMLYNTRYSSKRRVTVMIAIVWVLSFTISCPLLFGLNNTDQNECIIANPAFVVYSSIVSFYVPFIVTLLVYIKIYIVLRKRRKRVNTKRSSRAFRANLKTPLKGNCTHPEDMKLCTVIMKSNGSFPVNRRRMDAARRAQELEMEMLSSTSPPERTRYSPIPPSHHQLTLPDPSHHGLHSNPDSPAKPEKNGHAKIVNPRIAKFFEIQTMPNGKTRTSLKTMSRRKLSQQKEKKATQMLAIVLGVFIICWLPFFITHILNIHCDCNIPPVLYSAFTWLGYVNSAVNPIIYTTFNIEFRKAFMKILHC

[4] = molecular target: T2, Adenosine receptor A1 (Homo sapiens) (UniProt P30542); experiment: Percent decrease in Adenosine A1 receptor binding using CPDPX; set-up: scale not given: the % may be the effect or the level left
T2 sequence (whole entry): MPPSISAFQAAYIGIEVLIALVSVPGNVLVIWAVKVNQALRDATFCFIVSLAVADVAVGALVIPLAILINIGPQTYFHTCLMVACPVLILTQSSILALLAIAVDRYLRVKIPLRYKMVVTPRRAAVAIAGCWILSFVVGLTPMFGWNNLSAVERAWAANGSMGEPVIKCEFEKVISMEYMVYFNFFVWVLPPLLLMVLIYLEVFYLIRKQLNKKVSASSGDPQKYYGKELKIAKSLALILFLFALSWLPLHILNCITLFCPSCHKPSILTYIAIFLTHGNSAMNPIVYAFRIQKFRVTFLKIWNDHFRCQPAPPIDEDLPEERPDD

[5] = % Decrease of adenosine carrier-receptor -bound radioactivity using NBTI as a radioligand.; set-up: concentration or dose not given beside the values; method in brief: as §2
[6] = molecular target: T3, Glutamate receptor ionotropic AMPA (Homo sapiens) (UniProt P48058+P42263+P42262+P42261); experiment: Percent decrease in Quisqualate receptor binding using AMPA; type: protein-complex assay; set-up: scale not given: the % may be the effect or the level left; method in brief: as §2
[7] = molecular target: Sulfonylurea receptors; K-ATP channels (Homo sapiens) (UniProt Q14654+O60706+Q09428+Q15842); experiment: Percent inhibition of glibenclamide binding to K+ channel; type: protein-complex assay; set-up: concentration or dose not given beside the values; method in brief: as §2
[8] = molecular target: D(1A) dopamine receptor (Rattus norvegicus) (UniProt P18901); experiment: Percent decrease of Dopamine receptor D1 binding using SCH-23390; set-up: scale not given: the % may be the effect or the level left
Sequence of D(1A) dopamine receptor (Rattus norvegicus) (P18901 whole entry, looked up): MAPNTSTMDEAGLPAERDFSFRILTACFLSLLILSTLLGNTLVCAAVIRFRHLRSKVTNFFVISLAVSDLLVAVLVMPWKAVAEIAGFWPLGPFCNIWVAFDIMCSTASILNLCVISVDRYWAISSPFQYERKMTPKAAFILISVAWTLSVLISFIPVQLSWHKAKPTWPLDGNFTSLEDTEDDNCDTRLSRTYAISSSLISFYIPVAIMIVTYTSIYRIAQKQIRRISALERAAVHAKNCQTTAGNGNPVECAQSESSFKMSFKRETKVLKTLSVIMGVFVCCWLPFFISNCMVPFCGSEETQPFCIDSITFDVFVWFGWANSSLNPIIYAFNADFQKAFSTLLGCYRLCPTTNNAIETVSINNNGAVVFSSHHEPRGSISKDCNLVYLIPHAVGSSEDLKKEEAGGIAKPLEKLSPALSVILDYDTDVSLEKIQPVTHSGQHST

[9] = molecular target: T4, Muscarinic acetylcholine receptor M1 (Homo sapiens) (UniProt P11229); experiment: Percent decrease of Muscarinic acetylcholine receptor M1 binding using pirenzepine; set-up: scale not given: the % may be the effect or the level left; method in brief: as §2
T4 sequence (whole entry): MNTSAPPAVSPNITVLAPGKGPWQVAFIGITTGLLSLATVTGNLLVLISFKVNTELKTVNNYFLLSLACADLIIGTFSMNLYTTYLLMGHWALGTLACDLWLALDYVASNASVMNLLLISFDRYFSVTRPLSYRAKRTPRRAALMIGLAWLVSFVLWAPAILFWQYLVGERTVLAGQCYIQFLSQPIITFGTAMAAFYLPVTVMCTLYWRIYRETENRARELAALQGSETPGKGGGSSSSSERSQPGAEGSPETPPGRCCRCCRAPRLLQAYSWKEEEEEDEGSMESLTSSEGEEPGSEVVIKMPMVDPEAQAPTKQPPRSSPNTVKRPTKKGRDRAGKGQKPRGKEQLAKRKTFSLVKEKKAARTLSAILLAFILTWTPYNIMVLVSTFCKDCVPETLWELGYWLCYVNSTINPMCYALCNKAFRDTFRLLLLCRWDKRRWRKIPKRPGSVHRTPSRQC

[10] = molecular target: T3, Glutamate receptor ionotropic AMPA (Homo sapiens); experiment: Percent decrease of Quisqualate receptor binding using AMPA; type: protein-complex assay; set-up: scale not given: the % may be the effect or the level left; method in brief: as §2
[11] = molecular target: Serotonin 2 (5-HT2) receptor (Rattus norvegicus) (UniProt P30994+P08909+P14842); experiment: Percent decrease in 5-hydroxytryptamine 2 receptor binding using ketanserin; type: protein assay; set-up: scale not given: the % may be the effect or the level left; method in brief: as §2
Sequence of Serotonin 2 (5-HT2) receptor (Rattus norvegicus) (P08909 whole entry, looked up): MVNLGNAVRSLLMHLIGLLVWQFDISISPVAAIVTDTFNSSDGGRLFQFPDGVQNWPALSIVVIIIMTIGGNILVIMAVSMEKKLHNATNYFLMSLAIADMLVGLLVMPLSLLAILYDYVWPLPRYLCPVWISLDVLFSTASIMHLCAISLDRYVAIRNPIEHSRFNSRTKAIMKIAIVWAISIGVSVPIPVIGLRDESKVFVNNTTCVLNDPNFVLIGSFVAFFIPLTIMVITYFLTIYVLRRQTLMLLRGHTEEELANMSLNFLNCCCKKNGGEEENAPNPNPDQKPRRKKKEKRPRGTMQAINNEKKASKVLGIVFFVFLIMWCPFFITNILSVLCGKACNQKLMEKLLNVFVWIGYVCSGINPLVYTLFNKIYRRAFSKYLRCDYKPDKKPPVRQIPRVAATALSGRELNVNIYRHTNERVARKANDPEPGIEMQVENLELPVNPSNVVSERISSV
Sequence of Serotonin 2 (5-HT2) receptor (Rattus norvegicus) (P14842 whole entry, looked up): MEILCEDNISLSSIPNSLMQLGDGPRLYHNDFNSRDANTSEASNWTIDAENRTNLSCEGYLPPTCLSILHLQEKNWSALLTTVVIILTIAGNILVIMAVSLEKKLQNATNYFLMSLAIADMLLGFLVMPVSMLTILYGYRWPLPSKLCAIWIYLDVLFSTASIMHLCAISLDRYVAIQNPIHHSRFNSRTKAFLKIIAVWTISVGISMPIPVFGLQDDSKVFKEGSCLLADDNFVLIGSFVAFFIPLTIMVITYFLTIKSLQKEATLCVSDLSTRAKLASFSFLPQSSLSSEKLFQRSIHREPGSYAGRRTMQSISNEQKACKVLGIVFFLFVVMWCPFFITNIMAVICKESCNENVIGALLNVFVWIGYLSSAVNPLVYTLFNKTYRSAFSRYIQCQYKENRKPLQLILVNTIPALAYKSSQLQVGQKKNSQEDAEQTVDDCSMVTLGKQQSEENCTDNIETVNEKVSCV
Sequence of Serotonin 2 (5-HT2) receptor (Rattus norvegicus) (P30994 whole entry, looked up): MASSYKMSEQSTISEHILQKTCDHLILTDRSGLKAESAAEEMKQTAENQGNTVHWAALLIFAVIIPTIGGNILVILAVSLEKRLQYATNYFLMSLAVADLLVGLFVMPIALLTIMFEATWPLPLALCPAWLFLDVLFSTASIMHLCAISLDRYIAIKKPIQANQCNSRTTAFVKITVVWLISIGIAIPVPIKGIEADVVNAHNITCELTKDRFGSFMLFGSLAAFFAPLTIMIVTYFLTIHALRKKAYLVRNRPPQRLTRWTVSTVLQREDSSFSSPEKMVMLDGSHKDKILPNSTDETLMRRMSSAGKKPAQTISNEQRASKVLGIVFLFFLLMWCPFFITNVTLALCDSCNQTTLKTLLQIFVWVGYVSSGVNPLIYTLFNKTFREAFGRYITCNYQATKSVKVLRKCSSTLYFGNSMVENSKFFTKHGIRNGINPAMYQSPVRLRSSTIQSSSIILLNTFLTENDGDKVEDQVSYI

Sequence of D(1A) dopamine receptor (P18901 whole entry): as the sequence (P18901 whole entry, looked up) above

SMILES | Ki (D(1A) dopamine receptor) | Activity [1] | Activity [2] | Ki [3] | Ki (D(2) dopamine receptor) | Activity [4] | Activity [5] | Activity [6] | Activity [7] | Activity [8] | Activity [9] | Activity [10] | Activity [11]
CN1CCc2ccccc2Cc2[nH]c3ccccc3c2CC1 | 0.08 nM | 6% | -72% | 20 nM | 6 nM | 5% | -14% | -3% | 10% | -99% | -9% |  | 
COc1cc2c(cc1OC)C1c3[nH]c4ccccc4c3CCN1CC2 (configuration not stated) |  | 6% | -21% |  |  |  | -17% |  | 11% |  | -11% | -1% | -32%
c1ccc2c(c1)CCN1CCc3c([nH]c4ccccc34)C21 (configuration not stated) |  | 0% | -12% |  |  |  | -29% |  | 12% |  | -22% | 3% | -41%
c1ccc2c3c([nH]c2c1)C1c2[nH]c4ccccc4c2CCN1CC3 |  | 0% | -25% |  |  |  | 1% |  | 7% |  | -18% | -1% | -52%
